Results on eight molecules are retold here after ChEMBL document CHEMBL1141800, “Xenia diterpenoids from the formosan soft coral Xenia blumi” (2005).

Values after ≈ are worked out from the molar mass of the structure shown.

The test system of one test is HT-29. Put plainly: Cytotoxicity against human HT-29 cells. It is filed as functional. The following applies: read-out: ED50 (the source's name). Summed up:
(§1)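 In vitro cytotoxicity assay against cultured HT-29 (human colon adenocarcinoma) and P-388 (mouse lymphocytic leukemia) cells; P-388 line was supplied by an outside academic lab. Potency is reported as ED50 in μg/mL.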

In another test the test system is P388. In words: Cytotoxicity against mouse P388 cells. It is filed as functional. The following applies: read-out: ED50 (the source's name). Summed up: as §1

`COC(=O)[C@@H]1[C@@H](/C(=C\C=C\C(C)(C)O)COC(C)=O)CC[C@@]2(C)C[C@]1(O)CC[C@H]2O`: the EC50 in the test on HT-29 and with P388 was above 20 µg/mL each time.
For the molecule `C=C1CC[C@@H]2O[C@@]2(C)CC[C@@H]2/C(=C\C=C\C(C)(C)O)C(=O)OC[C@@H]12`, the values for the EC50 in the test on HT-29 and in the test on P388 were 8.6 µg/mL (≈ 25.9 µM) and 6.9 µg/mL (≈ 20.8 µM), respectively.
Taken in the same sequence, the figures for `C=C1CC[C@@](C)(C=O)CC[C@@H]2/C(=C\C=C\C(C)(C)O)COC(=O)[C@@H]12` were 4.6 µg/mL (≈ 13.8 µM) and 3.3 µg/mL (≈ 9.93 µM).
As for `C=C1CC/C=C(\C)CC[C@@H]2/C(=C/C=C/C(C)(C)O)C(=O)OC[C@@H]12`, the EC50 in the test with HT-29 is 8.7 µg/mL (≈ 27.5 µM); in the test on P388, above 20 µg/mL.
For `C=C1CC(=O)/C=C(/C)CC[C@@H]2/C(=C/C=C/C(C)(C)O)C(=O)OC[C@@H]12`, the results for the EC50 with HT-29 and in the test on P388 were 0.5 µg/mL (≈ 1.51 µM) and 0.2 µg/mL (≈ 0.605 µM), respectively.
Taken in the same sequence, the figures for `C=C1CC[C@@H]2O[C@@]2(C)CC[C@@H]2C([C@@H](OC(C)=O)[C@H](C=C(C)C)OC(C)=O)=CO[C@H](OC(C)=O)[C@@H]12` were above 20 µg/mL and above 20 µg/mL.
Taken in the same sequence, the figures for `C=C1CC[C@@H]2O[C@@]2(C)CC[C@@H]2/C(=C/C=C/C(C)(C)O)C(=O)OC[C@@H]12` were 5.6 µg/mL (≈ 16.8 µM) and 4.7 µg/mL (≈ 14.1 µM).
Taken in the same sequence, the figures for `C=C1CC[C@H](O)C(=C)CC[C@@H]2/C(=C\C=C\C(C)(C)O)COC(=O)[C@@H]12` were 4.9 µg/mL (≈ 14.7 µM) and 3.7 µg/mL (≈ 11.1 µM).
